Laboratory results taken from ChEMBL document CHEMBL4831496, “Noncovalent EGFR T790M/L858R inhibitors based on diphenylpyrimidine scaffold: Design, synthesis, and bioactivity evaluation for the treatment of NSCLC” (Eur J Med Chem, 2021).

Columns and labels:
[1] = target: Epidermal growth factor receptor (Homo sapiens, UniProt P00533, L858R/T790M); assay: Inhibition of EGFR L858R/T790M double mutant (unknown origin) measured after 60 mins by ADP-Glo kinase based luminescence assay
[2] = system: NCI-H1975; assay: Induction of apoptosis in human NCI-H1975 cells assessed as early apoptotic cells at 0.125 uM incubated for 48 hrs by AnnexinV/FITC and propidium iodide staining based flow cytometry analysis (reference value: 1.39%); format: functional
[3] = system: NCI-H1975; assay: Induction of apoptosis in human NCI-H1975 cells assessed as viable cells at 0.5 uM incubated for 48 hrs by AnnexinV/FITC and propidium iodide staining based flow cytometry analysis (reference value: 94.9%); format: functional; conditions: read-out: Activity
[4] = system: NCI-H1975; assay: Induction of apoptosis in human NCI-H1975 cells assessed as viable cells at 2 uM incubated for 48 hrs by AnnexinV/FITC and propidium iodide staining based flow cytometry analysis (reference value: 94.9%); format: functional; conditions: read-out: Activity
[5] = system: NCI-H1975; assay: Induction of apoptosis in human NCI-H1975 cells assessed as early apoptotic cells at 2 uM incubated for 48 hrs by AnnexinV/FITC and propidium iodide staining based flow cytometry analysis (reference value: 1.39%); format: functional
[6] = system: NCI-H1975; assay: Induction of cell cycle arrest in human NCI-H1975 cells assessed as accumulation of cells at G0/G1 phase at 0.125 uM incubated for 48 hrs by propidium iodide staining based flow cytometry analysis (reference value: 58.05%); format: functional
[7] = system: NCI-H1975; assay: Induction of cell cycle arrest in human NCI-H1975 cells assessed as accumulation of cells at G0/G1 phase at 0.5 uM incubated for 48 hrs by propidium iodide staining based flow cytometry analysis (reference value: 58.05%); format: functional
[8] = system: NCI-H1975; assay: Induction of cell cycle arrest in human NCI-H1975 cells assessed as accumulation of cells at S phase at 0.5 uM incubated for 48 hrs by propidium iodide staining based flow cytometry analysis (reference value: 11.72%); format: functional
[9] = system: NCI-H1975; assay: Induction of cell cycle arrest in human NCI-H1975 cells assessed as accumulation of cells at G0/G1 phase at 2 uM incubated for 48 hrs by propidium iodide staining based flow cytometry analysis (reference value: 58.05%); format: functional
[10] = system: NCI-H1975; assay: Induction of cell cycle arrest in human NCI-H1975 cells assessed as accumulation of cells at G2/M phase at 2 uM incubated for 48 hrs by propidium iodide staining based flow cytometry analysis (reference value: 30.23%); format: functional
[11] = AUC (0 to infinity) in Sprague-Dawley rat at 25 mg/kg, iv by LC-MS/MS analysis; format: ADME, organism-based; design: route intravenous, time infinity, dose 25 mg/kg; conditions: in vivo
Outline: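 Male Sprague-Dawley rats (200 ± 20 g), acclimatised 1 week at 25 ± 2 °C, 50-60% RH; six rats given 25 mg/kg by tail vein. Retro-orbital blood into heparin at 10, 20, 40 min and 1, 2, 3, 4, 6, 8, 12, 24 h. Plasma ethyl acetate-extracted and quantified by LC-MS/MS, transition m/z 485.3/452.3.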

[12] = organism: Homo sapiens; assay: Selectivity index, ratio of IC50 for wild type EGFR (unknown origin) to IC50 for EGFR L858R/T790M double mutant (unknown origin)
[13] = Selectivity index, ratio of IC50 for human A-431 cells harboring wild type EGFR (unknown origin) to IC50 for human NCI-H1975 cells harboring EGFR L858R/T790M mutant

Sequence of Epidermal growth factor receptor (P00533 25-1210 T790M/L858R limits assumed): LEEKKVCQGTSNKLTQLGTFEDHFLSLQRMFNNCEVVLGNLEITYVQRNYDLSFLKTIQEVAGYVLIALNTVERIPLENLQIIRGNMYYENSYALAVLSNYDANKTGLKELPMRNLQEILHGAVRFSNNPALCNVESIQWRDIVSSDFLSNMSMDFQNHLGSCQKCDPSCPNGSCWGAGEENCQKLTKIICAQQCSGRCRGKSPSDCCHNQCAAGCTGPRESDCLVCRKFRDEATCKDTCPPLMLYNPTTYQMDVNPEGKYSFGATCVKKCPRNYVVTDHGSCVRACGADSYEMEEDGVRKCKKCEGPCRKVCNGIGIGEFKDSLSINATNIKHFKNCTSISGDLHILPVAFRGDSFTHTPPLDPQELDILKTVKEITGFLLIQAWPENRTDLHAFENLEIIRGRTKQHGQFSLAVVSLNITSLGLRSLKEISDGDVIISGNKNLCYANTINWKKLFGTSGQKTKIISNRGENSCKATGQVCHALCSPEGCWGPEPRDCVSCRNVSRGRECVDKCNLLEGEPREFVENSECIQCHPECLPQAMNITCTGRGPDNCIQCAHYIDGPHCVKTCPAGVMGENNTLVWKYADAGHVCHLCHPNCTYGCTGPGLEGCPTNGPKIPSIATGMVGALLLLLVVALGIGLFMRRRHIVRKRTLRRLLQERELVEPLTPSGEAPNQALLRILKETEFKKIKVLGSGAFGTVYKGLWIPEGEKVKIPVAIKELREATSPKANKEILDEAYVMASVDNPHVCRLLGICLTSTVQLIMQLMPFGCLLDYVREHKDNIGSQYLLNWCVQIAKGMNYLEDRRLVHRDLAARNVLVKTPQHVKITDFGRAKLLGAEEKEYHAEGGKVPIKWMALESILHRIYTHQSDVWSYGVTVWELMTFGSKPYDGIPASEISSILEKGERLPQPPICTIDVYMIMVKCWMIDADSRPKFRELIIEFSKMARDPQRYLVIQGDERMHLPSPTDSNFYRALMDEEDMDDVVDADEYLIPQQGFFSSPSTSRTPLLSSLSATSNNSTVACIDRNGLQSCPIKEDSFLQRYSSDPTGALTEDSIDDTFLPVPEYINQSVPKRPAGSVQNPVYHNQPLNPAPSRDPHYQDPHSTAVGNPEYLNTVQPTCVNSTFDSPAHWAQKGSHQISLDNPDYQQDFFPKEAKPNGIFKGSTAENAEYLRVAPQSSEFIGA

`O=C(NO)c1ccccc1Nc1nc(Nc2ccc(OCCN3CCOCC3)cc2)ncc1Cl` showed an IC50 [1] of 1.1 nM, an Activity [2] of 4% and a viability at 0.5 µM [3] of 83.8%. The viability at 2 µM [4] was 8.63%, the Activity [5] was 90.55% and the Activity [6] was 20.25%. The Activity [7] was 19.16%, the Activity [8] was 9.86% and the Activity [9] was 57.28%. It also gave an Activity [10] of 31.9%, an AUC(0-inf) [11] of 45200 ng·h/mL and a Ratio IC50 [12] of 43.4. For the same compound, the “Ratio IC50” value [13] was 10.9.
